Measured values taken from article PMC6146878 (Molecules : A Journal of Synthetic Chemistry and Natural …, 2003).

Assay: Interaction with DPPH
Outline: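 DPPH 0.1 mM in absolute ethanol mixed with an equal volume of test compound in ethanol (0.1 mM); ethanol-only control. Kept at room temperature; absorbance at 517 nm recorded after 20 and 60 min. At least triplicate.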

Structure (SMILES) | DPPH (0.1 mmol/L) 20min
CC(=O)Oc1ccccc1C(=O)O [ASA, Acetyl salicylic acid] | 80.5%
CC(Cc1ccc(O)c(O)c1)C(C)Cc1ccc(O)c(O)c1 (centres unmarked) [NDGA, nor-dihydroguaeretic acid] | 94%
